# Screens (PubChem BioAssay)
# NR3A LBD binder: NR3A (human) ligand-binding domain modulation. AID 1259313. NR3A LBD differential scanning fluorimetry, Tm shift; 0% = protein alone, 100% = glycine-bound protein. Tm shift relative to glycine control, % at 25 µM. 2.5% of 340,000 active;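 active = melting temperature shift of at least 10% of the positive control shift, at one fixed dose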
# FGF22 binding-1: shifts melting point of recombinant human FGF22. Q9HCT0. recombinant FGF22 thermal shift, SYPRO orange fluorescence; percent of sucrose octasulfate shift, DMSO zero. activity (Tm shift, normalised), % at 9.99 µM. 1.5% of 340,000 active;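 active = mean Tm shift, scaled 0 neutral to 100 positive control, at about 1.3% or above, every replicate too, limit read from the data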
# Target sequence (Q9HCT0 whole entry, looked up): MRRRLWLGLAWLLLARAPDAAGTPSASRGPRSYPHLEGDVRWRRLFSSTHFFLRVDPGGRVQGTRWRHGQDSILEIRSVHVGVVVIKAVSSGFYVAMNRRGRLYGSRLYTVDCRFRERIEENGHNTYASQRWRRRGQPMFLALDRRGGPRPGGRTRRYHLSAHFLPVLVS
# ZTA DNA inh: counter-screen for EBNA-1 inhibitors: inhibitors of Epstein-Barr virus ZTA. ZTA-DNA binding, fluorescence polarization. inhibition, % at 11 µM. P03206. 0.15% of 320,000 active; in the data active = inhibition above about 33%
# Target sequence (P03206 whole entry, looked up): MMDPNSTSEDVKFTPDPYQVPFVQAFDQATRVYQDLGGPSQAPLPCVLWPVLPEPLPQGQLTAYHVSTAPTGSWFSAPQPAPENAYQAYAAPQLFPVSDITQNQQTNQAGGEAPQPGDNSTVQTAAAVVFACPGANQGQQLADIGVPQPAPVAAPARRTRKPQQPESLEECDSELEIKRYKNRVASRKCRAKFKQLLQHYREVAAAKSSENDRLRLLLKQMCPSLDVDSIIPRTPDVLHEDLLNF
# FID counter: fluorescent intercalator displacement, NS3 helicase counter-screen. 0.17% of 290,000 active. DNA fluorescent intercalator displacement, fluorescence. inhibition, % at 7.9 µM; in the data active = inhibition above about 37%;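 note: 0% = vehicle and 100% = reference compound; higher means more ethidium bromide displaced from hairpin DNA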
# EBNA-1 inh: blocks EBNA-1 binding to DNA; EBNA-1 DNA binding, fluorescence polarization; inhibition, % at 14.8 µM; 0.34% of 300,000 active; in the data active = inhibition above about 28%
# NS3 helicase inh: HCV NS3 helicase inhibition | NS3 helicase DNA unwinding, Cy5 molecular beacon fluorescence | AID 1800 | 0.56% of 290,000 active | inhibition, % at 10.9 µM;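 active = inhibition above the mean of all tested compounds plus 3 SD, set per campaign, cut at about 35% in these data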;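 note: 0% = DMSO wells and 100% = thioflavine S control wells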
#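 Assay system – hepatitis C virus NS3 helicase domain fragment enzyme · Buffer or medium – MOPS pH 6.5, MgCl2, DTT, Tween20, BSA · Reagent – Cy5/quencher beacon DNA duplex and ATP to start · Compound – single 10.9 µM dose · Timing – 1 h at 25 °C · Technique – Cy5 beacon fluorescence read at start and 1 h · Measure – % inhibition of unwinding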
# FGF22 binding-2: binds human FGF22 shifting its melting temperature; AID 720646; thermal shift activity, °C (ΔTm) at 38 µM; shares compounds with FGF22 binding-1; recombinant FGF22 thermal shift, SYPRO orange fluorescence; 2% of 1,000 active;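 active = fitted rise in melting shift crosses a set limit at or below the top valid dose tested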
# FGF22 TSA: binders of human FGF22 by thermal shift. Tm shift (activity), % at 38 µM. Thermal shift assay, SYPRO orange, melting temperature shift. shares compounds with FGF22 binding-1. 50 tested, under 10 active;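 active = compounds whose fitted dose curve of melting temperature shift rises past a set threshold within the tested doses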
# SYPRO no-protein: shows thermal shift signal without protein, FGF22 counter-screen. shares compounds with FGF22 binding-1. compound-only SYPRO orange thermal shift counter-screen, no protein. 2% of 1,000 active. AC50, µM (top dose mostly 38 µM);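 active = rising signal whose fitted curve reaches the 0.54 level within the top valid dose, showing a melting point, actives reach about 13 µM in these data; inactive = the rest, including activity in the opposite direction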; note: value is where the raw curve crosses a fixed level and not half-maximal
# Active calls of the source: *; i = inactive; x = no result given; ! = not confirmed by another sample; [ ] = another dose, or the depositor's remark. A selection: hits, their analogues and other compounds. The true share with any hit is near 3.6%.
SMILES,NR3A LBD binder,FGF22 binding-1,ZTA DNA inh,FID counter,EBNA-1 inh,NS3 helicase inh,FGF22 binding-2,SYPRO no-protein,others
CCN(Cc1ccncc1)C(=O)CCc1nnc(CCc2ccccc2OC)o1,2,0,-14,-12,-2,-4,x,x,
O=C(C[C@@H]1C[C@H]2c3cc(NC(=O)C4CCC4)ccc3O[C@H]2[C@@H](CO)O1)NC1CCCC1,x,0,x,x,x,x,x,x,
O=C(Nc1ccc(F)c(Cl)c1)C1CCCN(C2=NS(=O)(=O)c3ccccc32)C1 (configuration not stated),-7,31*,-16,x,x,x,0.25,i,
Cc1ccccc1NC(=O)CSc1nc2scc(C)c2c(=O)[nH]1,4,0,-16,-5,4,-4,x,x,
C[C@@H]1CCCCO[C@@H](CN(C)S(=O)(=O)c2cn(C)cn2)[C@H](C)CN([C@@H](C)CO)C(=O)c2cc(NS(=O)(=O)c3cn(C)cn3)ccc2O1,x,0,x,x,x,x,x,x,
C[C@@H]1CN([C@@H](C)CO)C(=O)c2cc(NS(=O)(=O)c3ccc(Cl)cc3)ccc2O[C@@H]1CN(C)S(=O)(=O)c1ccc(F)cc1,x,2.9*,x,x,x,x,0.18[42 µM],i,
CC(C)(CNS(=O)(=O)c1ccc2c(c1)OCCO2)N1CCOCC1,1,1.4*,10,-7,7,1,-0.061,i,
O=C(O)Cc1ccc(NC(=O)c2ccc(Cl)c(Cl)c2)cc1,-3,1.8*,0,-11,11,4,0.57,i,FGF22 TSA=0
COCC(=O)Nc1ccc2c(c1)C(=O)N(C)C[C@@H](OC)[C@H](C)CN(C(=O)Cc1cccnc1)[C@H](C)CO2,x,0,x,x,x,x,x,x,
COC(=O)CN1C(=S)N(c2ccc(Cl)cc2)C(=O)C1CC(=O)Nc1ccc(F)cc1 (configuration not stated),27*,1.9*,-4,4,14,-3,-0.16,i,
Cc1noc(C)c1S(=O)(=O)Nc1ccc2c(c1)CC(=O)N([C@H](C)CO)C[C@@H](C)[C@H](CN(C)Cc1ccc(C(F)(F)F)cc1)O2,x,0,x,x,x,x,x,x,
C(=Nc1ccc(Nc2ccccc2)cc1)c1ccc2ccccc2c1,-13,x,1,11,-3,-113,x,x,
C[C@@H]1CN([C@@H](C)CO)C(=O)c2cc(NC(=O)Nc3ccc4c(c3)OCO4)ccc2O[C@H]1CN(C)Cc1ccc2c(c1)OCO2,x,0,x,x,x,x,x,x,
COc1cccc(CN2CC3(CN(Cc4ccccn4)C3)c3c([nH]c4cc(OC)ccc34)[C@H]2CO)c1,x,0,x,x,x,x,x,x,
COc1ccc(NC(=O)N(C)C[C@@H]2Oc3ccc(NS(=O)(=O)c4ccc(OC)cc4)cc3CC(=O)N([C@H](C)CO)C[C@@H]2C)cc1,x,7.6*,x,x,x,x,-0.035,i,
CCN(CC)c1ccc(/C=N/NC(=O)c2c[nH]c3ccccc23)cc1,9,1.8*,-14,-7,2,1,-0.099,i,
COc1ccc(NS(=O)(=O)c2cc(N=Nc3c(O)[nH]c(=O)[nH]c3=O)ccc2Cl)cc1,2,1.4*,x,x,x,x,-0.08,i,
CCOC(=O)c1ccc(N2C(=O)CC(N(Cc3ccc4c(c3)OCO4)C(=O)Nc3ccccc3)C2=O)cc1 (configuration not stated),5,1,0,-1,0,-15,x,x,
C[C@H]1CCCCO[C@@H](CN(C)C(=O)Nc2ccc3c(c2)OCO3)[C@@H](C)CN([C@@H](C)CO)C(=O)c2cc(NC(=O)Nc3ccccc3)ccc2O1,x,0,x,x,x,x,x,x,
O=C(NCCc1c[nH]c2ccccc12)c1ccc(Cl)cc1,29*,2.4*,-7,-9,-7,14,-0.006,i,FGF22 TSA=0
C[C@@H]1CN([C@@H](C)CO)C(=O)c2cc(-c3cccc(F)c3)cnc2O[C@@H]1CN(C)C,x,0,x,x,x,x,x,x,
CC(=O)Nc1ccc(S(=O)(=O)Nc2nc3ccc([N+](=O)[O-])cc3s2)cc1,16*,3.4*,20,-12,3,27,-0.15,i,
CCC(C)NS(=O)(=O)c1ccc(S(=O)(=O)N2CC=C(c3ccc(F)cc3)CC2)cc1 (configuration not stated),-4,14*,0,-4,-3,-10,0.13,i,
COc1cccc(/C=N/NC(=O)CNC(=O)COc2ccccc2)c1O,-1,0,13,-13,8,5,x,x,
COc1ccc(-c2cc(C(=O)NCc3ccc(Cl)cc3)no2)cc1OC,-2,x,13,-3,-3,7,x,x,
SMILES,NR3A LBD binder,FGF22 binding-1,ZTA DNA inh,FID counter,EBNA-1 inh,NS3 helicase inh,FGF22 binding-2,SYPRO no-protein,others
CC(=O)N(C)C[C@H]1Oc2ncc(C#C[C@H](C)O)cc2C(=O)N([C@@H](C)CO)C[C@@H]1C,x,3.6*,x,x,x,x,-0.13,i,
Cc1ccc2c(c1)C=CC(C#N)N2C(=O)c1ccccc1 (configuration not stated),-2,0,6,-6,13,9,x,x,
CSc1ccc(/C=N/NC(=O)c2ccc3nc[nH]c3c2)cc1,x,2.2*,x,x,x,x,x,i,FGF22 TSA=0
C[C@H]1CN([C@@H](C)CO)S(=O)(=O)c2ccc(-c3cccc(F)c3)cc2O[C@H]1CN(C)C(=O)Nc1cc(F)ccc1F,x,1.4*,x,x,x,x,0.17,i,
Cc1ccc(S(=O)(=O)Nc2ccc3c(c2)C(=O)N([C@@H](C)CO)C[C@@H](C)[C@@H](CN(C)C)O3)cc1,x,1.9*,x,x,x,x,-0.025,i,
C[C@H](CO)N1C[C@H](C)[C@H](CN(C)C(=O)Nc2ccccc2)Oc2ccc(NC(=O)CCCCCC(=O)Nc3ccccc3N)cc2C1=O,x,0,x,x,x,x,x,x,
Cc1ccc(C(=O)Nc2nc(-c3ccccn3)cs2)o1,8,0,-2,-11,3,1,x,x,
CCNC(=O)C[C@H]1CC[C@@H]2[C@H](COC[C@H](O)CN2C(=O)C2CCOCC2)O1,x,27*,x,x,x,x,0.056,i,
O=C(Nc1cc(Cl)cc(Cl)c1)N[C@@H]1CC[C@@H](CCNS(=O)(=O)c2cccc(F)c2)O[C@H]1CO,x,2.6*,x,x,x,x,-0.22[42 µM],i,FGF22 TSA=0
O=C(Nc1cccc(F)c1)N1C[C@@H]2[C@H](c3ccccc31)[C@H](CO)N2C(=O)c1cccnc1,x,1.4*,x,x,x,x,0.2[42 µM],i,
CC(C)(C)c1ccc(C2CC2C(=O)N/N=C\c2ccc[nH]2)cc1 (configuration not stated),-3,2.0*,-16,-16,-4,5,-0.039,i,
C[C@H](CO)N1C[C@H](C)[C@@H](CN(C)C(=O)C2CC2)OCc2ccccc2-c2ccccc2C1=O,x,11*,x,x,x,x,0.007[42 µM],i,
O=S(=O)(Nc1ccccc1OC(F)F)c1ccc(S(=O)(=O)N2CCCC2)cc1,0,3.2*,-5,x,x,x,-0.032,i,
